Source: ChEMBL document CHEMBL1122471, “1,3-Diaryltriazenes: a new class of anorectic agents” (1983)

System: Rattus norvegicus
Test: Percentage of body weight reduction in male Sprague-Dawley rats at 25 mg/kg
Format: functional
Details: not given
In short: (§1)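 Individually housed male CD Sprague-Dawley rats trained to eat their ration within 5 h were dosed orally once daily for 5 days, 10 vehicle controls and 10 treated. Body weight was taken daily before dosing. Reduction from concurrent controls was scored in bands: 16-30%, 31-45%, 46-60%, ≥61%.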

Structure (SMILES)	Body weight reduction [%]
CC(C)C(=O)N(N=Nc1cc(C(F)(F)F)ccc1C#N)c1cc(C(F)(F)F)ccc1C#N	>61
CCCC(=O)N(N=Nc1cc(C(F)(F)F)ccc1C#N)c1cc(C(F)(F)F)ccc1C#N	>61

System: Rattus norvegicus
Test: Percentage of body weight reduction in male Sprague-Dawley rats at 50 mg/kg; 31-45% reduction from controls
Format: functional
Details: not given
In short: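 Individually housed male CD Sprague-Dawley rats trained to eat their ration within 5 h were dosed orally once daily for 5 days, 10 vehicle controls and 10 treated. Body weight was taken daily before dosing.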

Structure (SMILES)	Body weight reduction [%]
N#Cc1ccc(Cl)cc1N=NNc1cc(Cl)ccc1C#N	31
CN(N=Nc1ccccc1)c1ccccc1	31
N#Cc1cc(C(F)(F)F)ccc1N=NNc1ccc(C(F)(F)F)cc1C#N	31
FC(F)(F)c1ccccc1N=NNc1ccccc1C(F)(F)F	31
CCCNC(=O)N(N=Nc1cc(C(F)(F)F)ccc1C#N)c1cc(C(F)(F)F)ccc1C#N	31

System: Rattus norvegicus
Test: Percentage of body weight reduction in male Sprague-Dawley rats at 30 mg/kg
Format: functional
Details: not given
In short: as §1

Structure (SMILES)	Body weight reduction [%]
CN(N=Nc1cc(C(F)(F)F)ccc1C#N)c1cc(C(F)(F)F)ccc1C#N	<15

System: Rattus norvegicus
Test: Percentage of body weight reduction in male Sprague-Dawley rats at 50 mg/kg
Format: functional
Details: not given
In short: as §1

Structure (SMILES)	Body weight reduction [%]
FC(F)(F)c1cccc(N=NNc2cccc(C(F)(F)F)c2)c1	<15
CC(=O)N(N=Nc1cccc(C(F)(F)F)c1)c1cc(C(F)(F)F)ccc1C#N	<15
Cc1ccc(C#N)c(N=NNc2cc(C)ccc2C#N)c1	<15
Clc1cccc(Cl)c1N=NNc1c(Cl)cccc1Cl	<15
CC(=O)N(N=Nc1c(Cl)cccc1Cl)c1cc(C(F)(F)F)ccc1C#N	<15
N#Cc1ccc(C(F)(F)F)cc1N=NN(C(=O)CCl)c1cc(C(F)(F)F)ccc1C#N	<15
CCOC(=O)N(N=Nc1cc(C(F)(F)F)ccc1C#N)c1cc(C(F)(F)F)ccc1C#N	>61
FC(F)(F)c1ccc(Cl)c(N=NNc2cc(C(F)(F)F)ccc2Cl)c1	<15
N#Cc1ccc(C(F)(F)F)cc1N=NN(C(=O)c1ccccc1)c1cc(C(F)(F)F)ccc1C#N	<15
CC(=O)N(N=Nc1ccccc1)c1ccccc1	>61
N#Cc1ccc(C(F)(F)F)cc1N=NNc1cccc(C(F)(F)F)c1	<15
Clc1ccccc1N=NNc1ccccc1Cl	<15
CCOC(=O)NC(=O)N(N=Nc1cc(C(F)(F)F)ccc1C#N)c1cc(C(F)(F)F)ccc1C#N	>61
CC(=O)N(N=Nc1cc(C(F)(F)F)ccc1C#N)c1cc(C(F)(F)F)ccc1C#N	>61
FC(F)(F)c1ccc(Br)c(N=NNc2cc(C(F)(F)F)ccc2Br)c1	<15
COC(=O)c1ccc(C(F)(F)F)cc1N=NNc1cc(C(F)(F)F)ccc1C(=O)OC	<15
FC(F)(F)c1ccc(N=NNc2ccc(C(F)(F)F)cc2)cc1	<15

System: Rattus norvegicus
Test: Percentage of body weight reduction in male Sprague-Dawley rats at 50 mg/kg; […] reduction from controls
Format: functional
Details: not given
In short: as §1

Structure (SMILES)	Body weight reduction [%]
N#Cc1ccc(C(F)(F)F)cc1N=NNc1ccc(C(=O)O)cc1	16
N#Cc1ccc(C(F)(F)F)cc1NN=Nc1cc(C(F)(F)F)ccc1C(=O)O	16
N#Cc1ccc(C(F)(F)F)cc1NN=Nc1ccccc1	16

System: Rattus norvegicus
Test: Percentage of body weight reduction in male Sprague-Dawley rats at 50 mg/kg; 46-60% reduction from controls
Format: functional
Details: dose 25 mg/kg; in the assay text read “at 25 mg/kg” for “at 50 mg/kg”
In short: as §1

Structure (SMILES)	Body weight reduction [%]
CNC(=O)N(N=Nc1cc(C(F)(F)F)ccc1C#N)c1cc(C(F)(F)F)ccc1C#N	46

Same assay, conditions: dose 50 mg/kg

Structure (SMILES)	Body weight reduction [%]
N#Cc1ccc(C(F)(F)F)cc1NN=Nc1c(Cl)cccc1Cl	46
N#Cc1ccc(C(F)(F)F)cc1N=NN(C(=O)Nc1ccccc1)c1cc(C(F)(F)F)ccc1C#N	46
CCCCC(=O)N(N=Nc1cc(C(F)(F)F)ccc1C#N)c1cc(C(F)(F)F)ccc1C#N	46
Clc1ccc(N=NNc2ccc(Cl)cc2)cc1	46
COc1ccccc1N=NNc1ccccc1OC	46
CC(=O)N(N=Nc1ccc(C(F)(F)F)cc1C#N)c1ccc(C(F)(F)F)cc1	46
CCC(=O)N(N=Nc1cc(C(F)(F)F)ccc1C#N)c1cc(C(F)(F)F)ccc1C#N	46
COC(=O)CC(=O)N(N=Nc1cc(C(F)(F)F)ccc1C#N)c1cc(C(F)(F)F)ccc1C#N	46

System: Rattus norvegicus
Test: Percentage of body weight reduction in male Sprague-Dawley rats at 50 mg/kg;
Format: functional
Details: not given
In short: as §1

Structure (SMILES)	Body weight reduction [%]
N#Cc1ccccc1N=NNc1ccccc1C#N	<15

System: Rattus norvegicus
Test: Percentage of body weight reduction in male Sprague-Dawley rats at 25 mg/kg; 31-45% reduction from controls
Details: not given

Structure (SMILES)	Body weight reduction [%]
Clc1cccc(N=NNc2cccc(Cl)c2Cl)c1Cl	31
